# Compounds with a hit are over-represented: about 2.5% of the library has one in this group of screens.
# TRPC4 block = inhibitors of mouse TRPC4 channel, primary screen, Fluo4 calcium, HEK293 TRPC4beta/mu-opioid cells | Short transient receptor potential channel 4 (Mus musculus), Q9QUQ5 | DAMGO-evoked Fluo4 calcium flux; active compounds read low | B-score at 10 µM | hit rate 0.39% among 300,000;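 active = B-score over 3 SD under the library average, no early fluorescence shift, positive overall ratio signal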
#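 Test system – stable TRPC4beta/mu-opioid receptor HEK293 cells · Probe or stimulus – DAMGO, a submaximal dose followed by a maximal one · Dosing – one concentration per compound · Signal – Fluo4 calcium fluorescence by kinetic imaging, 5 s 1 Hz baseline · Evaluation – per-well B score of integrated baseline-normalized Fluo4 ratio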
# TRPC6 inhibitor = mouse TRPC6 channel inhibitors, primary screen, cell-based, HEK293, membrane potential dye | Short transient receptor potential channel 6 (Mus musculus), Q61143 | ACh-evoked depolarization; active compounds read low | AID 2553, 2010 | hit rate 1.1% among 310,000 | B-score at 10 µM;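 active = B-score under library mean minus 3 SD, initial fluorescence not abnormally high, positive integrated signal ratio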;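 note: B-score derived from integrated fluorescence ratio over the kinetic read; more negative B-score means stronger inhibition of depolarization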
# Target sequence (Q61143 whole entry, looked up): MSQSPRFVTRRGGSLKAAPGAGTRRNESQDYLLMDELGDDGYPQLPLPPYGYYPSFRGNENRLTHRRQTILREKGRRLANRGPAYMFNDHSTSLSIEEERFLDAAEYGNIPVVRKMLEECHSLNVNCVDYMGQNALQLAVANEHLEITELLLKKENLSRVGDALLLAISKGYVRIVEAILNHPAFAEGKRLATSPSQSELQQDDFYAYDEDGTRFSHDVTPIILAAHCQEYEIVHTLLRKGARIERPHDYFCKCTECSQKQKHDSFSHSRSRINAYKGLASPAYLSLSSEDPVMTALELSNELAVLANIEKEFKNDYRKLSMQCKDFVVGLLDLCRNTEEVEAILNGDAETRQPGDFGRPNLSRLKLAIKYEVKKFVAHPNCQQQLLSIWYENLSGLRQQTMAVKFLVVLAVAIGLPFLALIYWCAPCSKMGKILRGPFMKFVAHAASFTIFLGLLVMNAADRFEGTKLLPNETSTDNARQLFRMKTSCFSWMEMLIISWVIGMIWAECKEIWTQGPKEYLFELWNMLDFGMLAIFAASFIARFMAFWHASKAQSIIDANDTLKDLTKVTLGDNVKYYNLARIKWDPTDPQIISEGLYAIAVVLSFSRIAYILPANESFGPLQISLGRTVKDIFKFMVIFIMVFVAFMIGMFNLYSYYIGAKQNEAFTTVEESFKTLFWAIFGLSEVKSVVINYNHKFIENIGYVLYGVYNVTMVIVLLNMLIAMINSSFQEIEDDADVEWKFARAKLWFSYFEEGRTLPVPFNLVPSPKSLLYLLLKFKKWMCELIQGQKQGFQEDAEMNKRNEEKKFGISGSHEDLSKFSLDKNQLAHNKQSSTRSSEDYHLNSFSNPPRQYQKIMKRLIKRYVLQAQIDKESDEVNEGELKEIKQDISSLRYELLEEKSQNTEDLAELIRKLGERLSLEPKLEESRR
# TRPC6 act = mouse TRPC6 channel activators, primary screen, cell-based, HEK293, membrane potential dye; Short transient receptor potential channel 6 (Mus musculus), Q61143; HEK293-TRPC6 membrane potential dye fluorescence; active compounds read high; B-score at 10 µM; hit rate 0.13% among 310,000; AID 2550, 2010;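 active = B-score of the integrated fluorescence ratio above library mean plus 3 SD, and starting fluorescence ratio within library mean plus 5 SD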;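 note: higher score means more depolarization so channel activation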
# Platelet DG rel = inhibitors of platelet dense granule secretion, primary screen, cell-based, MLPCN, human platelets. human platelet-rich plasma, SFLLRN dense granule ATP release, luminescence. inhibition, %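 (compounds screened at 7.5 µM in platelet-rich plasma)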. hit rate 0.22% among 300,000;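 active = mean replicate score, as percent of positive control, at or above 50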
# TRPC4 PAM = positive allosteric modulators of TRPC4, primary screen, cell-based, mouse TRPC4beta, HEK293 mu-opioid, Fluo-4 calcium; DAMGO EC20, Fluo-4 Ca2+ flux; active compounds read high; Short transient receptor potential channel 4 (Mus musculus), Q9QUQ5; hit rate 0.42% among 310,000; AID 2227, 2009; B-score at 10 µM;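 active = B-score of calcium response area above 5 SD of library B-scores, with initial fluorescence ratio within 5 SD of library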
# TRPC4 agonist = activators of mouse TRPC4 channel, primary screen, Fluo4 calcium, HEK293 TRPC4beta/mu-opioid cells | AID 2237, 2010 | B-score at 10 µM | hit rate 0.49% among 310,000 | Fluo4 calcium fluorescence; active compounds read high;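 active = B-score above 5 SD of library B-scores, and initial fluorescence ratio not above library mean plus 5 SD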;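 note: positive B-score marks a calcium rise read as TRPC4 activation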
#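 Material: TRPC4beta and mu-opioid receptor HEK293 stable cells | Incubation: 45 min room-temperature Fluo4 loading, 110 s read | Detection: Kinetic Fluo4 calcium fluorescence | Measure: Integrated baseline-normalised fluorescence ratio, converted to per-well B score | Benchmarks: Low control buffer alone, high control maximal DAMGO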
# HEK293 MPD ctr = parental HEK293 membrane potential modulation, confirmation, counter-screen for TRPC6 modulator project, cell-based; hit rate 51% among 2,400; shares compounds with TRPC6 inhibitor; AID 488924, 2010; membrane potential dye fluorescence; membrane potential signal change, % at 10 µM;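 active = membrane potential signal moves up or down beyond 5 SD from buffer-only wells, on both duplicate plates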
# HEK293 MPD ctr 2 = second counter-screen for TRPC6 modulators: effect in parental HEK293 cells. inhibition, % at 10 µM. hit rate 14% among 2,400. shares compounds with TRPC6 inhibitor. membrane potential dye fluorescence; after compound, maximal acetylcholine stimulation. AID 488926;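 active = membrane potential signal drops by more than 5 SD from the mean control signal, in both duplicate plates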
# TRPC4 ctr mod = TRPC4 modulation by TRPC6 hit compounds, confirmation, selectivity assay for TRPC6 modulator project, cell-based, HEK293 TRPC4/mu-opioid, membrane potential dye, mouse; shares compounds with TRPC6 inhibitor; membrane potential fluorescence; percent change from control (negative = decrease, positive = increase), % at 10 µM; hit rate 69% among 2,400; AID 488927, 2010;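 active = membrane potential signal moved up or down beyond 5 SD of buffer control wells, in both duplicate plates, actives on both sides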
# TRPC4 ctr inh 2 = second selectivity test of TRPC6 modulators against mouse TRPC4; hit rate 55% among 2,400; HEK293 TRPC4/mu-opioid, membrane potential dye fluorescence; stimulated with maximal-effect DAMGO; AID 488928; shares compounds with TRPC6 inhibitor; inhibition, % at 10 µM;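 active = drop in membrane potential signal beyond 5 SD of the control wells in both duplicate plates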;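 note: TRPC4 counter screen for TRPC6 hits run under conditions tuned for TRPC6 not TRPC4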
# TRPC6 block conf = mouse TRPC6 channel inhibitors, confirmation, HEK293 cells, membrane potential dye, duplicate. inhibition, % at 10 µM. ACh-evoked depolarization. shares compounds with TRPC6 inhibitor. hit rate 43% among 3,300;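 active = fluorescence ratio falls more than 5 SD below the full-stimulation control mean, in both duplicate runs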;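 note: integrated fluorescence ratio of peak minus minimum over baseline after agonist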
# TRPC6 act confirm = mouse TRPC6 channel activators, confirmation, HEK293 cells, membrane potential dye, duplicate; shares compounds with TRPC6 inhibitor; HEK293-TRPC6 membrane potential dye fluorescence, FDSS; activation, % at 10 µM; hit rate 11% among 2,800; AID 488961, 2010;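 active = ratio signal rise beyond 5 SD above unstimulated control wells' mean, seen in both duplicate runs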
# Hits are given with their value; . = inactive; / = no result given.
SMILES,TRPC4 block,TRPC6 inhibitor,TRPC6 act,Platelet DG rel,TRPC4 PAM,TRPC4 agonist,HEK293 MPD ctr,HEK293 MPD ctr 2,TRPC4 ctr mod,TRPC4 ctr inh 2,TRPC6 block conf,TRPC6 act confirm
Cc1nc2ncnn2c(N2CCN(c3cccc(C(F)(F)F)c3)CC2)c1C,.,.,13,.,.,.,338%,.,65%,.,.,130%
NC(=O)C1CCN(C(=O)C2CC(=O)N(c3ccc(F)cc3)C2)CC1 (stereo unspecified),.,.,.,.,.,.,/,/,/,/,/,/
CN1CCN(C(=O)c2ccc(COc3cc(Cl)ccc3Cl)o2)CC1,.,-5.7,.,.,.,.,127%,.,22%,.,.,/
Nc1ccccc1C(=O)N1CCc2ccccc21,.,.,.,.,.,.,/,/,/,/,/,/
COc1ccc(N2CCN(C(c3cccc(OC)c3OC)c3nnnn3C3CCCC3)CC2)cc1 (stereo unspecified),/,/,/,.,/,/,/,/,/,/,/,/
CC(=O)c1cccc(Nc2cc(C)nc3ccccc23)c1,.,-5.61,.,.,.,.,-120.0%,.,-19.5%,47.5%,.,.
CCCc1cc(C(=O)N2CCCC(N3CCN(c4ccccc4C)CC3)C2)n(C)n1 (stereo unspecified),.,.,.,.,.,.,/,/,/,/,/,/
CCC1CCCCN1CCCNC(=O)c1ccc2c(c1)N(Cc1c(F)cccc1Cl)C(=O)CS2 (stereo unspecified),.,-6.5,.,.,.,.,.,.,-17%,82%,78%,.
O=C(Nc1ccccc1Oc1cccnc1)C1CCCN(Cc2ccc(F)cc2)C1 (stereo unspecified),-6,-6.4,.,.,.,.,176%,.,31%,46%,.,/
CCN1CCN(c2c(C=O)c(Cl)nc3ccc(OC)cc23)CC1,.,-7.5,.,.,.,78,-276%,72%,.,54%,58%,.
O=C(c1cccc(S(=O)(=O)N2CCCCCC2)c1)N1CCN(c2ccccc2)CC1,.,-5.15,.,.,.,.,105.5%,.,19.0%,.,.,/
Cc1ccc(N=Nc2cc(C)ccc2O)c(C)c1,.,.,.,.,.,.,/,/,/,/,/,/
CCOc1cc(/C=C(\C#N)C(=O)Nc2ccccc2C(=O)O)ccc1OC(=O)c1ccc(C)cc1,.,.,.,.,.,.,/,/,/,/,/,/
N=c1c(C(=O)NCC2CCCO2)cc2c(=O)n3ccccc3nc2n1Cc1cccnc1 (stereo unspecified),.,-7.5,.,.,.,.,.,84%,-100%,33%,50%,.
Cc1nnc(SCc2cccc([N+](=O)[O-])c2)[nH]c1=O,.,.,.,.,.,.,/,/,/,/,/,/
COc1ccccc1NS(=O)(=O)NC(=O)c1c(C)[nH]c2ccccc12,.,.,.,.,.,.,/,/,/,/,/,/
COc1ccc(OC)c(S(=O)(=O)Nc2ccc(-c3ccc4nncn4n3)cc2)c1,.,.,.,.,.,.,/,/,/,/,/,/
